# Activity calls are given as the source filed them. No cut-off for these calls is given here.
# How the values were obtained:
# [1] = Antioxidant activity assessed as reduction of Copper(I) at 1 uM; format: functional
# [2] = Antioxidant activity assessed as trolox equivalents of peroxyl radical scavenging activity at 5 uM by ORAC assay; format: functional
# [3] = Antioxidant activity assessed as Cu2+ chelating activity at 1 uM; format: functional
# [4] = Antioxidant activity assessed as Cu2+ chelating activity at 5 uM; format: functional
# A549 = assay: Cytotoxicity against human A549 cells after 72 hrs; format: functional, cell-based; settings: A549, 72 h
# In short: (§1)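 Human A549 (lung) and HL-60 (leukemia) cancer cells were exposed to compounds up to a maximum of 100 µM, and cell growth was measured. IC50 is the concentration that inhibits 50% of cell growth, reported as mean ± SD of experiments run in triplicate. Mitoxantrone served as the reference compound.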
# [5] = Antioxidant activity assessed as reduction of Copper(I) at 5 uM; format: functional
# HL-60 = assay: Cytotoxicity against human HL60 cells after 72 hrs; format: functional, cell-based; settings: HL-60, 72 h; in short: as §1
# [6] = Antioxidant activity assessed as trolox equivalents of peroxyl radical scavenging activity at 1 uM by ORAC assay; format: functional
Compound,Activity [1],Activity [2],Activity [3],Activity [4],IC50 (A549),Activity [5],IC50 (HL-60),Activity [6]
C=C1CC/C=C(\C)CC[C@@H](C2=CC[C@H](C(C)(C)O)OC2)C[C@H]1O [LOBOCOMPACTOL B],inactive,1.3 µM,inactive,inactive,> 100 µM,inactive,37.5 µM,–
C=C[C@@]1(C)CC[C@H](C2=CC[C@H](C(C)(C)O)OC2=O)C[C@@H]1C(=C)C [LOBATRIENOLIDE],inactive,–,inactive,inactive,23 µM,inactive,24.8 µM,inactive
C=C(CC[C@@H](C)[C@H]1CC[C@@H]([C@@H]2CC=C3C[C@@H](O)CC[C@]3(C)C2=O)[C@]1(C)CCO)C(C)C,inactive,–,inactive,inactive,4.97 µM,inactive,17.8 µM,inactive
C[C@H](CC[C@H](C)C(C)(C)O)[C@H]1CC[C@H]2[C@@H]3C[C@@H](O)[C@@]4(O)C[C@@H](O)CC[C@]4(C)[C@H]3CC[C@]12C,inactive,–,inactive,inactive,> 100 µM,inactive,59.1 µM,inactive
C=C1CC/C=C(\C)CC[C@H](C2=CC[C@H](C(C)(C)O)OC2)C[C@H]1O [LOBOCOMPACTOL A],inactive,1.4 µM,inactive,inactive,> 100 µM,inactive,48.2 µM,–
C=C[C@@]1(C)CC[C@H](C2=CC[C@H](C(C)(C)O)OC2)C[C@@H]1C(=C)C [LOBATRIENE],inactive,–,inactive,inactive,31.1 µM,inactive,33.8 µM,inactive
O=C1c2c(O)ccc(O)c2C(=O)c2c(NCCNCCO)ccc(NCCNCCO)c21 [MITOXANTRONE],–,–,–,–,7.83 µM,–,8.1 µM,–
CC(=O)OC(C)(C)[C@@H](C)CC[C@@H](C)[C@H]1CC[C@H]2[C@@H]3C[C@@H](O)[C@@]4(O)C[C@@H](O)CC[C@]4(C)[C@H]3CC[C@]12C,inactive,–,inactive,inactive,36.5 µM,inactive,42.8 µM,inactive

# Source: ChEMBL document CHEMBL1759843, “Cytotoxic and antioxidant activities of diterpenes and sterols from the Vietnamese soft coral Lobophytum compactum” (Bioorg Med Chem Lett, 2011)
